Rows were chosen to be rich in hits. Some 2.9% of all compounds tested hit in one or more screens of this group.
VIM-2 inhibitor: blocks Pseudomonas aeruginosa VIM-2 metallo-beta-lactamase; purified VIM-2, nitrocefin hydrolysis, epi-absorbance fluorescence; AID 1527; inhibition, % at 5.6 µM; 0.89% of 290,000 active;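 active means inhibition above the mean of all tested compounds plus 3 SD, cutoff set per screening run, cut at about 7.5% in these data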;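 further: red hydrolysis product quenches plate fluorescence so inhibitors raise well fluorescence; 0% = enzyme with DMSO and 100% = DMSO without enzyme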
SUMO HTRF inh: SUMOylation inhibition; P63279; HTRF SUMOylation assay, SAE1/SAE2 + UBC9, in vitro; inhibition, % at 35 µM; 0.36% of 290,000 active; AID 2006; in the data active means inhibition above about 50%, passing the limit was not always enough
Target sequence (P63279 whole entry, looked up): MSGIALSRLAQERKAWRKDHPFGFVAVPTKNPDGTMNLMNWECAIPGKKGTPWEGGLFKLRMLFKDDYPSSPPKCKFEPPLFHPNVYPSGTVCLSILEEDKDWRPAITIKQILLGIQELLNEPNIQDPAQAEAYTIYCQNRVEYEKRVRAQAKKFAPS
IMP-1 inh: blocks Pseudomonas aeruginosa IMP-1 metallo-beta-lactamase | inhibition, % at 5.6 µM | AID 1556 | purified IMP-1, nitrocefin hydrolysis, epi-absorbance fluorescence | 0.45% of 290,000 active;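 active means inhibition above the mean plus 3 SD of all compounds in the same screening run, cut at about 4.5% in these data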;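 further: 0% = IMP-1 with DMSO and 100% = DMSO wells lacking enzyme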
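System: Purified IMP-1 | Read-out basis: Percent enzyme inhibition | Controls: IMP-1 with DMSO as 0%, enzyme-free DMSO as 100% | Replicates: One well per compound | Doses: 5.6 µM nominal single concentration | Detection: Epi-absorbance fluorescence, 480 nm excitation, 530 nm emission | Incubation: 25 °C, 15 min preincubation, 25 min reaction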
Mot1-301 SUMO: SUMOylation pathway inhibition by Mot1-301 growth rescue; S. cerevisiae Mot1-301 growth rescue, ATP luminescence, 38.5C; percent above DMSO median, 100 means doubled; growth rescue, % at 18.8 µM; 1% of 320,000 active;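 active means every valid replicate shows activation above 250% relative to neutral control wells; inactive means the rest, any valid replicate at or below 250%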;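 further: OY570 slx delta 5 strain wells were the positive control but not used for scaling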
NALP1 yeast inh: inhibitors of NALP1 inflammasome in yeast; S. cerevisiae NALP1/ASC/caspase-1 growth, X-gal OD620, 72 h; 0.61% of 280,000 active; inhibition, % at 10 µM; in the data active means inhibition mostly above about 24%, no sharp cut-off; inactive means mostly below about 32%
FID counter: counter-screen for HCV NS3 helicase inhibitors: DNA intercalator displacement; DNA fluorescent intercalator displacement, fluorescence; 0.17% of 290,000 active; inhibition, % at 7.9 µM; in the data active means inhibition above about 37%;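 further: 0% = vehicle and 100% = reference compound; higher means more ethidium bromide displaced from hairpin DNA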
Mot1 SUMO dose: inhibits SUMO pathway, affecting Mot1-301 yeast growth; growth activity, percent, % at 42 µM; S. cerevisiae Mot1-301 galactose growth, ATP luminescence, 24 h; -100 = growth of slx-deleted rescue strain; shares compounds with Mot1-301 SUMO; 2,300 tested, under 10 active;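 active means Signal drops as the depositor expects, and the fitted half-maximal dose is no more than ten times the top valid tested dose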;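 further: more negative values mean stronger growth rescue toward the control strain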
Numbers without * were called inactive; [ ] = dose if it differs, or a comment.

COc1ccc(-c2nnc(SCC(=O)NCc3cccs3)n2CC(C)C)cc1 was read as VIM-2 inhibitor -2.2, SUMO HTRF inh -2.5, IMP-1 inh -3.9, Mot1-301 SUMO 0.3, NALP1 yeast inh 16.2 and FID counter -25.8.
For Cc1ccc(-c2n[nH]c(=O)c3ccccc23)cc1S(=O)(=O)NCCO the results were VIM-2 inhibitor 1.3, SUMO HTRF inh 5.5, IMP-1 inh -1.4, Mot1-301 SUMO 38.9, NALP1 yeast inh -3.2 and FID counter -3.9.
CC1(C)Cc2nc3sc4c(OCc5ccccc5)ncnc4c3cc2CO1 was read as VIM-2 inhibitor -5.0, SUMO HTRF inh 20.1, IMP-1 inh -2.2, Mot1-301 SUMO active, NALP1 yeast inh 4.6, FID counter 1.6 and Mot1 SUMO dose 0.7.
`CC(C)n1c(CN(C)c2ccccc2)nc2ccccc21` gave VIM-2 inhibitor -0.7, SUMO HTRF inh -1.7, IMP-1 inh -0.5, Mot1-301 SUMO 875.1*, NALP1 yeast inh -6.8, FID counter -7.4 and Mot1 SUMO dose 0.2.
Screening COc1ccc(N2CCN(C(CNC(=O)C(=O)NCc3cccs3)c3ccco3)CC2)cc1 (centres undefined) returned VIM-2 inhibitor 0.8, SUMO HTRF inh 20.5, IMP-1 inh -0.8, Mot1-301 SUMO -10.7, NALP1 yeast inh 5.2 and FID counter -9.4.
Screening O=C(CNC(=O)c1ccc(Br)cc1)N/N=C/c1cccnc1 returned VIM-2 inhibitor -1.4, SUMO HTRF inh 18.5, IMP-1 inh -1.0, Mot1-301 SUMO 5.4, NALP1 yeast inh 6.4 and FID counter -9.4.
For Cc1ccc(NC(=S)NC(NC(=O)c2ccccc2C)C(Cl)(Cl)Cl)c(C)c1 (centres undefined) the results were VIM-2 inhibitor -2.1, SUMO HTRF inh -33.7, IMP-1 inh 2.9, Mot1-301 SUMO 627.2*, NALP1 yeast inh 6.7, FID counter -19.2 and Mot1 SUMO dose 0.0.
`COc1ccc(CNC(=O)C(=O)NC2CCC(C)CC2)cc1` (centres undefined) gave VIM-2 inhibitor -0.4, SUMO HTRF inh 1.9, IMP-1 inh -0.2, Mot1-301 SUMO -4.1, NALP1 yeast inh 6.3 and FID counter -9.6.
Screening CC(Oc1ccccc1)C(=O)Nc1ccccc1O (centres undefined) returned VIM-2 inhibitor 2.5, SUMO HTRF inh 12.8, IMP-1 inh 3.7, Mot1-301 SUMO 568.3*, NALP1 yeast inh 4.2, FID counter 5.0 and Mot1 SUMO dose 0.6.
CCc1nnc2c(N(C)S(=O)(=O)c3ccc(C)cc3)nc3ccccc3n12 was read as VIM-2 inhibitor 0.2, SUMO HTRF inh 7.8, IMP-1 inh -3.0, Mot1-301 SUMO 13.0, NALP1 yeast inh 13.3 and FID counter -19.4.
For c1ccc2[nH]c(CSc3nccs3)nc2c1 the results were VIM-2 inhibitor -0.3, SUMO HTRF inh -2.6, IMP-1 inh -3.2, Mot1-301 SUMO 370.7*, NALP1 yeast inh 0.0, FID counter 2.4 and Mot1 SUMO dose 0.3.
For Fc1cccc(F)c1-c1nc(-c2ccncc2)no1 the results were VIM-2 inhibitor 0.4, SUMO HTRF inh 14.8, IMP-1 inh -0.6, Mot1-301 SUMO 952.5*, NALP1 yeast inh 16.0, FID counter -3.8 and Mot1 SUMO dose -0.4.
For Cn1c(CN2CCOCC2)nnc1SCC(=O)Nc1cc(Cl)ccc1Cl the results were VIM-2 inhibitor -2.1, SUMO HTRF inh -9.3, IMP-1 inh 0.6, Mot1-301 SUMO 611.5*, NALP1 yeast inh 31.1, FID counter -13.2 and Mot1 SUMO dose 1.7.
`Cc1c(NC(C)c2cc(Cl)ccc2O)c(=O)n(-c2ccccc2)n1C` (centres undefined) gave VIM-2 inhibitor -0.5, SUMO HTRF inh -13.7, IMP-1 inh -3.4, Mot1-301 SUMO 454.6*, NALP1 yeast inh -3.5, FID counter -5.1 and Mot1 SUMO dose 0.6.
COc1ccc(NC(=O)CSc2nc3n[nH]c(C)c3c(=N)n2-c2ccc(Cl)c(C)c2)cc1OC was read as VIM-2 inhibitor -1.7, SUMO HTRF inh 22.2, IMP-1 inh -1.8, Mot1-301 SUMO 6.5, NALP1 yeast inh 28.7 and FID counter -31.2.
`Nc1ccnc(=O)[nH]1` gave Mot1-301 SUMO 654.0* and Mot1 SUMO dose 0.2.
`COC(=O)c1ccccc1NC(=O)CSc1nnnn1CC(=O)O` gave VIM-2 inhibitor -2.5, SUMO HTRF inh -2.7, IMP-1 inh -0.5, Mot1-301 SUMO 616.1*, NALP1 yeast inh 1.0, FID counter -4.8 and Mot1 SUMO dose 0.0.
O=C(c1cccs1)N(C(=O)c1cccs1)c1ccc(Br)cn1 was read as VIM-2 inhibitor -2.5, SUMO HTRF inh 13.9, IMP-1 inh -3.2, Mot1-301 SUMO 481.6*, NALP1 yeast inh 32.8, FID counter -14.5 and Mot1 SUMO dose -3.1.
Screening CCOc1ccc(C(=O)Nc2ccc(CN3CCOCC3)cc2)cc1Br returned VIM-2 inhibitor -0.8, SUMO HTRF inh -3.9, IMP-1 inh -3.7, Mot1-301 SUMO 364.9*, NALP1 yeast inh 11.4, FID counter 6.6 and Mot1 SUMO dose 0.5[21 µM].
COc1ccc(CNS(=O)(=O)c2ccc3c(c2)CCN3C(=O)C2CCC2)cc1 was read as VIM-2 inhibitor -0.9, SUMO HTRF inh -8.1, IMP-1 inh -3.3, Mot1-301 SUMO 412.1*, NALP1 yeast inh 9.6, FID counter -37.9 and Mot1 SUMO dose 0.3.
O=C(N/N=C/c1ccc([N+](=O)[O-])o1)C1CC1 was read as VIM-2 inhibitor -0.9, SUMO HTRF inh 31.4, IMP-1 inh -3.5, NALP1 yeast inh -16.0 and FID counter -2.3.
`CC(=O)N1CCC(C(=O)N2CCN(S(=O)(=O)c3ccc(Cl)s3)CC2)CC1` gave VIM-2 inhibitor -2.5, SUMO HTRF inh 19.7, IMP-1 inh -2.9, Mot1-301 SUMO 0.8, NALP1 yeast inh 15.5 and FID counter -7.8.
Screening COc1ccc(N(Cc2ccccc2)S(=O)(=O)c2cccc(C(=O)Nc3ccccn3)c2)cc1 returned Mot1-301 SUMO -6.3.
`O=[N+]([O-])c1cc2c(c(CSc3nnc4ccccn34)c1)OCOC2` gave VIM-2 inhibitor -1.4, SUMO HTRF inh -19.6, IMP-1 inh 0.0, Mot1-301 SUMO 13.9, NALP1 yeast inh 19.0 and FID counter 3.0.
For Cc1cc(C)c(S(=O)(=O)NCC(c2cccnc2)N2CCN(Cc3ccccc3)CC2)c(C)c1 (centres undefined) the results were VIM-2 inhibitor 0.1, SUMO HTRF inh 1.2, IMP-1 inh -0.2, Mot1-301 SUMO 524.3*, NALP1 yeast inh 32.2, FID counter 10.4 and Mot1 SUMO dose 0.0.

Screens (PubChem BioAssay)
